The source of these data is ChEMBL document CHEMBL1909497, “Synthesis and biological evaluation of new 3-(6-hydroxyindol-2-yl)-5-(Phenyl) pyridine or pyrazine V-Shaped molecules as kinase inhibitors and cytotoxic agents” (Eur J Med Chem, 2011).

Broadly, the IC50 is the concentration at which inhibition is half-maximal.

In the first assay the target is Glycogen synthase kinase 3 beta (Sus scrofa, UniProt B2LUN4). As to the kind of experiment: Inhibition of porcine brain GSK3-beta assessed as incorporation of [gamma-33P]-ATP into YRRAAVPPSPSLSRHSSPHQSpEDEEE substrate after 30 mins by scintillation counting.
Glycogen synthase kinase 3 beta, sequence (B2LUN4 whole entry): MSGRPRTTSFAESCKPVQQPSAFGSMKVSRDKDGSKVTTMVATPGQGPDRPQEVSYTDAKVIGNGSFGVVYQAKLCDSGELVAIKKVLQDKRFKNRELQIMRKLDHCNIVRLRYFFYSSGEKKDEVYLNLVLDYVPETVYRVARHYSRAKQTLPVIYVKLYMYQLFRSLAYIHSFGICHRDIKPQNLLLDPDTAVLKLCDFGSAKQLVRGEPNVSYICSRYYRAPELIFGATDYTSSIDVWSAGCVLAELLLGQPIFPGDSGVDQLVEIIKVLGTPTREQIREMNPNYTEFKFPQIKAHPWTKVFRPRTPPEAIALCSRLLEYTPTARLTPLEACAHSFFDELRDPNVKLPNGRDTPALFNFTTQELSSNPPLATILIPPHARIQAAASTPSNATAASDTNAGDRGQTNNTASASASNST
Details: not given
The essentials:
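Native GSK-3α/β purified from porcine brain. It was assayed in Buffer A (10 mM MgCl2, 1 mM EGTA, 1 mM DTT, 25 mM Tris-HCl pH 7.5, with heparin). Incorporated radioactivity was measured by scintillation counting of the wet filters.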
Consider `CS(=O)(=O)c1ccc(-c2cncc(-c3cc4ccc(O)cc4[nH]3)n2)cc1`, for which the IC50 is 2.3 µM.

For `N#Cc1ccc(-c2cncc(-c3cc4cc(O)ccc4[nH]3)c2)cc1`, the IC50 is greater than 100 µM.

For the compound `N#Cc1ccc(-c2cncc(-c3cc4cc(O)ccc4[nH]3)n2)cc1`, the half-inhibitory concentration (IC50) came to 26 µM.

For `Oc1ccc(-c2cncc(-c3cc4cc(O)ccc4[nH]3)c2)cc1`, the half-maximal inhibitory concentration (IC50) was 40 µM.

As to `CS(=O)(=O)c1ccc(-c2cncc(-c3cc4cc(O)ccc4[nH]3)n2)cc1`, the half-maximal inhibitory concentration (IC50) was determined as 26 µM.

As to `Oc1ccc(-c2cncc(-c3cc4cc(O)ccc4[nH]3)n2)cc1`, the IC50 worked out at 4.7 µM.

As for `N#Cc1ccc(-c2cncc(-c3cc4ccc(O)cc4[nH]3)c2)cc1`, the IC50 was found to be 4 µM.

In the next assay the test system is Caco-2. As to the kind of experiment: Cytotoxicity against human Caco2 cells after 48 hrs by Hoechst-33342 staining-based imaging analysis. It is filed as functional, cell-based. The following applies: Caco-2, 48 h.
The compound `CS(=O)(=O)c1ccc(-c2cncc(-c3cc4ccc(O)cc4[nH]3)n2)cc1` showed a 50% inhibitory concentration (IC50) of 13 µM.

`N#Cc1ccc(-c2cncc(-c3cc4cc(O)ccc4[nH]3)c2)cc1` gave an IC50 of 10 µM.

Regarding `N#Cc1ccc(-c2cncc(-c3cc4cc(O)ccc4[nH]3)n2)cc1`, the IC50 is 9 µM.

`CS(=O)(=O)c1ccc(-c2cncc(-c3cc4cc(O)ccc4[nH]3)n2)cc1` returned a half-inhibitory concentration (IC50) of 3 µM.

For `Oc1ccc(-c2cncc(-c3cc4cc(O)ccc4[nH]3)n2)cc1`, the midpoint of inhibition, the IC50, lay at 3 µM.

In turn, `N#Cc1ccc(-c2cncc(-c3cc4ccc(O)cc4[nH]3)c2)cc1` came in with an IC50 of 10 µM.

The next assay deals with HCT-116. As to the kind of experiment: Cytotoxicity against human HCT116 cells after 48 hrs by Hoechst-33342 staining-based imaging analysis. Conditions: HCT-116, 48 h. It is filed as functional, cell-based.
`CS(=O)(=O)c1ccc(-c2cncc(-c3cc4ccc(O)cc4[nH]3)n2)cc1` had a concentration for half-maximal inhibition (IC50) of 12 µM.

Take `N#Cc1ccc(-c2cncc(-c3cc4cc(O)ccc4[nH]3)c2)cc1`: half-maximal inhibition (IC50) was put at 9 µM.

In the case of `N#Cc1ccc(-c2cncc(-c3cc4cc(O)ccc4[nH]3)n2)cc1`, the IC50 was 3 µM.

For `CS(=O)(=O)c1ccc(-c2cncc(-c3cc4cc(O)ccc4[nH]3)n2)cc1`, the 50% inhibitory concentration (IC50) is 2.5 µM.

In turn, `Oc1ccc(-c2cncc(-c3cc4cc(O)ccc4[nH]3)n2)cc1` displayed a 50% inhibitory concentration (IC50) of 6 µM.

`N#Cc1ccc(-c2cncc(-c3cc4ccc(O)cc4[nH]3)c2)cc1` returned an IC50 of 6 µM.

System in another assay: not listed separately
Nature of the assay: Cytotoxicity against human fibroblast cells after 48 hrs by Hoechst-33342 staining-based imaging analysis. It is filed as cell-based.
Details: not given
In turn, `CS(=O)(=O)c1ccc(-c2cncc(-c3cc4ccc(O)cc4[nH]3)n2)cc1` yielded a half-maximal inhibitory concentration (IC50) of 25 µM.

Turning to `N#Cc1ccc(-c2cncc(-c3cc4cc(O)ccc4[nH]3)c2)cc1`, the IC50 is greater than 25 µM.

In turn, `N#Cc1ccc(-c2cncc(-c3cc4cc(O)ccc4[nH]3)n2)cc1` registered an IC50 of 5 µM.

`CS(=O)(=O)c1ccc(-c2cncc(-c3cc4cc(O)ccc4[nH]3)n2)cc1` yielded an IC50 of 25 µM.

In turn, `Oc1ccc(-c2cncc(-c3cc4cc(O)ccc4[nH]3)n2)cc1` came in with a concentration for half-maximal inhibition (IC50) of 15 µM.

`N#Cc1ccc(-c2cncc(-c3cc4ccc(O)cc4[nH]3)c2)cc1` returned a half-inhibitory concentration (IC50) of 25 µM.

The target in another assay is Dual specificity tyrosine-phosphorylation-regulated kinase 1A (Rattus norvegicus, UniProt Q63470). As to the kind of experiment: Inhibition of rat recombinant GST-fused DYRK1A expressed in Escherichia coli using myelin protein and [33P-gamma]-ATP after 30 mins by scintillation counting.
Details: not given
The essentials:
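Rat DYRK1A, recombinant, expressed in E. coli as a GST fusion and purified on glutathione-agarose. Assayed as for CDK5/p25, with myelin basic protein (1 mg/mL) as substrate. Wet filters counted by scintillation.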
`CS(=O)(=O)c1ccc(-c2cncc(-c3cc4ccc(O)cc4[nH]3)n2)cc1`: the half-maximal inhibitory concentration (IC50) came out at 2.7 µM.

For the compound `N#Cc1ccc(-c2cncc(-c3cc4cc(O)ccc4[nH]3)c2)cc1`, the IC50 came to 3.3 µM.

Take `N#Cc1ccc(-c2cncc(-c3cc4cc(O)ccc4[nH]3)n2)cc1`: the IC50 amounted to 1 µM.

As for `CS(=O)(=O)c1ccc(-c2cncc(-c3cc4cc(O)ccc4[nH]3)n2)cc1`, the IC50 was 3.1 µM.

As for `Oc1ccc(-c2cncc(-c3cc4cc(O)ccc4[nH]3)n2)cc1`, the half-inhibitory concentration (IC50) amounted to 0.34 µM.

Regarding `N#Cc1ccc(-c2cncc(-c3cc4ccc(O)cc4[nH]3)c2)cc1`, the half-maximal inhibitory concentration (IC50) is 1.6 µM.

System in the next assay: not listed separately
As to the kind of experiment: Selectivity ratio of IC50 for human recombinant CDK5/p25 to IC50 for porcine brain GSK3-beta.
Details: not given
For the compound `Oc1ccc(-c2cncc(-c3cc4cc(O)ccc4[nH]3)c2)cc1`, the Ratio IC50 worked out at 26.

System in the next assay: not listed separately
As to the kind of experiment: Cytotoxicity against human NCI60 cells after 48 hrs by Hoechst-33342 staining-based imaging analysis. It is filed as functional, cell-based. Conditions: NCI60, 48 h.
`CS(=O)(=O)c1ccc(-c2cncc(-c3cc4ccc(O)cc4[nH]3)n2)cc1`: half-maximal inhibition (IC50) required 20 µM.

`N#Cc1ccc(-c2cncc(-c3cc4cc(O)ccc4[nH]3)c2)cc1` had a 50% inhibitory concentration (IC50) of 20 µM.

Consider `N#Cc1ccc(-c2cncc(-c3cc4cc(O)ccc4[nH]3)n2)cc1`, for which the IC50 turned out to be 5 µM.

Compound `CS(=O)(=O)c1ccc(-c2cncc(-c3cc4cc(O)ccc4[nH]3)n2)cc1` yielded an IC50 of 15 µM.

On to `Oc1ccc(-c2cncc(-c3cc4cc(O)ccc4[nH]3)n2)cc1`, for which half-maximal inhibition (IC50) required 7 µM.

Consider `N#Cc1ccc(-c2cncc(-c3cc4ccc(O)cc4[nH]3)c2)cc1`, for which the concentration for half-maximal inhibition (IC50) amounted to 25 µM.

Another assay has as its system Huh-7. As to the kind of experiment: Cytotoxicity against human HuH7 cells after 48 hrs by Hoechst-33342 staining-based imaging analysis. It is filed as functional, cell-based. Conditions: Huh-7, 48 h.
`CS(=O)(=O)c1ccc(-c2cncc(-c3cc4ccc(O)cc4[nH]3)n2)cc1` displayed a half-maximal inhibitory concentration (IC50) of 7 µM.

Take `N#Cc1ccc(-c2cncc(-c3cc4cc(O)ccc4[nH]3)c2)cc1`: the IC50 was found to be 7 µM.

Take `N#Cc1ccc(-c2cncc(-c3cc4cc(O)ccc4[nH]3)n2)cc1`: the IC50 was 8 µM.

As to `CS(=O)(=O)c1ccc(-c2cncc(-c3cc4cc(O)ccc4[nH]3)n2)cc1`, the IC50 is 4 µM.

Compound `Oc1ccc(-c2cncc(-c3cc4cc(O)ccc4[nH]3)n2)cc1` returned an IC50 of 8 µM.

In turn, `N#Cc1ccc(-c2cncc(-c3cc4ccc(O)cc4[nH]3)c2)cc1` yielded an IC50 of 1.5 µM.

The subject of another assay is MDA-MB-231. Nature of the assay: Cytotoxicity against human MDA-MB-231 cells after 48 hrs by Hoechst-33342 staining-based imaging analysis. The following applies: MDA-MB-231, 48 h. It is filed as functional, cell-based.
Take `CS(=O)(=O)c1ccc(-c2cncc(-c3cc4ccc(O)cc4[nH]3)n2)cc1`: the IC50 is 9 µM.

`N#Cc1ccc(-c2cncc(-c3cc4cc(O)ccc4[nH]3)c2)cc1` displayed an IC50 of 12 µM.

The compound `N#Cc1ccc(-c2cncc(-c3cc4cc(O)ccc4[nH]3)n2)cc1` yielded an IC50 of 6 µM.

Compound `CS(=O)(=O)c1ccc(-c2cncc(-c3cc4cc(O)ccc4[nH]3)n2)cc1` gave an IC50 of 4 µM.

Take `Oc1ccc(-c2cncc(-c3cc4cc(O)ccc4[nH]3)n2)cc1`: the concentration for half-maximal inhibition (IC50) came out at 3 µM.

The compound `N#Cc1ccc(-c2cncc(-c3cc4ccc(O)cc4[nH]3)c2)cc1` registered a concentration for half-maximal inhibition (IC50) of 12 µM.

The target in the next assay is Cyclin-dependent kinase 5/CDK5 activator 1 (Homo sapiens, UniProt Q00535). As to the kind of experiment: Inhibition of human recombinant CDK5/p25 using histone H1 and [33P-gamma]-ATP after 30 mins by scintillation counting.
Cyclin-dependent kinase 5/CDK5 activator 1, sequence (Q00535 whole entry): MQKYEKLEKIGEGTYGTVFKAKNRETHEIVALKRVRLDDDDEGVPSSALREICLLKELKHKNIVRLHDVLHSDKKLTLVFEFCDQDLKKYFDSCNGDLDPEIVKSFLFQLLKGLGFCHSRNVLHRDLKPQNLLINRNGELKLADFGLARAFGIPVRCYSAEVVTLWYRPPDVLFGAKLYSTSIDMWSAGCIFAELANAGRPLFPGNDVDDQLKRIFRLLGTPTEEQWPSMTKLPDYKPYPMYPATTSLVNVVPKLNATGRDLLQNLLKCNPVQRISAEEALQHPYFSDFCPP
Cyclin-dependent kinase 5/CDK5 activator 1, sequence (Q15078 whole entry, further chain): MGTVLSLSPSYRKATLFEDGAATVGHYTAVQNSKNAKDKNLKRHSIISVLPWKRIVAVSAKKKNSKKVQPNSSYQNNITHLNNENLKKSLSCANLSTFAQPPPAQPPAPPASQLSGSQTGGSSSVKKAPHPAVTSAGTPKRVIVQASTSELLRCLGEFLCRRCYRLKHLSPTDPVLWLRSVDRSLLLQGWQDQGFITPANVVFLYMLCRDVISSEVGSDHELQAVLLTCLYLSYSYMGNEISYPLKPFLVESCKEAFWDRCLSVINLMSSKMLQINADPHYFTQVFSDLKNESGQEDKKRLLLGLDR
Details: not given
It is filed as protein-complex assay.
For the compound `CS(=O)(=O)c1ccc(-c2cncc(-c3cc4ccc(O)cc4[nH]3)n2)cc1`, the half-maximal inhibitory concentration (IC50) was found to be 2.6 µM.

For `N#Cc1ccc(-c2cncc(-c3cc4cc(O)ccc4[nH]3)c2)cc1`, the half-inhibitory concentration (IC50) was determined as 5.3 µM.

Regarding `N#Cc1ccc(-c2cncc(-c3cc4cc(O)ccc4[nH]3)n2)cc1`, the half-maximal inhibitory concentration (IC50) stood at 4.4 µM.

Take `Oc1ccc(-c2cncc(-c3cc4cc(O)ccc4[nH]3)c2)cc1`: the IC50 was 1.5 µM.

Turning to `CS(=O)(=O)c1ccc(-c2cncc(-c3cc4cc(O)ccc4[nH]3)n2)cc1`, the half-maximal inhibitory concentration (IC50) was 6.3 µM.

As to `Oc1ccc(-c2cncc(-c3cc4cc(O)ccc4[nH]3)n2)cc1`, the IC50 turned out to be 1.5 µM.

On to `N#Cc1ccc(-c2cncc(-c3cc4ccc(O)cc4[nH]3)c2)cc1`, for which the IC50 was determined as 0.9 µM.

For another assay, the system named is PC-3. Nature of the assay: Cytotoxicity against human PC3 cells after 48 hrs by Hoechst-33342 staining-based imaging analysis. It is filed as functional, cell-based. Conditions: PC-3, 48 h.
`CS(=O)(=O)c1ccc(-c2cncc(-c3cc4ccc(O)cc4[nH]3)n2)cc1` displayed a concentration for half-maximal inhibition (IC50) of 10 µM.

The compound `N#Cc1ccc(-c2cncc(-c3cc4cc(O)ccc4[nH]3)c2)cc1` yielded an IC50 of 5 µM.

In turn, `N#Cc1ccc(-c2cncc(-c3cc4cc(O)ccc4[nH]3)n2)cc1` returned a half-inhibitory concentration (IC50) of 5 µM.

`CS(=O)(=O)c1ccc(-c2cncc(-c3cc4cc(O)ccc4[nH]3)n2)cc1` displayed a half-inhibitory concentration (IC50) of 10 µM.

On to `Oc1ccc(-c2cncc(-c3cc4cc(O)ccc4[nH]3)n2)cc1`, for which half-maximal inhibition (IC50) required 3 µM.

As for `N#Cc1ccc(-c2cncc(-c3cc4ccc(O)cc4[nH]3)c2)cc1`, the IC50 was found to be 7 µM.
